Where “and” joins values, the source holds several entries; their conditions need not be identical. Equal values may be shown once.
Legend:
[1] = system: Mus musculus; test: In vivo antitumor activity was evaluated against L1210 leukemia implanted mice by measuring percent increase in life span after intraperitoneal administration of compound at 0.75 mg/kg; format: functional
Procedure, shortened: (§1)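 Male B6D2F1J mice, five per group, were implanted ip with 10^5 L1210 cells on day 0. Treatment began on day 1. Drug was given ip in sterile water, twice daily on days 1-4 and 7-10, and as a single double-dose injection on days 5 and 6. Survival was recorded in days (range, and median treated/control), with % ILS derived from it. Body-weight change at 7 days was also recorded.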

[2] = system: Mus musculus; test: In vivo antitumor activity was evaluated against L1210 leukemia implanted mice by measuring number of survival days after intraperitoneal administration of compound at 0.5 mg/kg; at a range of 15-18; format: functional; procedure, shortened: as §1
[3] = system: Mus musculus; test: In vivo antitumor activity was evaluated against L1210 leukemia implanted mice by measuring percent increase in life span after intraperitoneal administration of compound at 0.5 mg/kg; format: functional; procedure, shortened: as §1
[4] = system: Mus musculus; test: In vivo antitumor activity was evaluated against L1210 leukemia implanted mice by measuring T/C median after intraperitoneal administration of compound at 0.75 mg/kg; T/C median=18/9; format: functional; procedure, shortened: as §1
[5] = system: Mus musculus; test: In vivo antitumor activity was evaluated against L1210 leukemia implanted mice by measuring T/C median after intraperitoneal administration of compound at 0.5 mg/kg; T/C median=16/9; format: functional; procedure, shortened: as §1
[6] = system: L1210; test: Compound was evaluated for its cytotoxicity against the L1210 murine leukemia cell culture; format: functional; conditions: Mus musculus, read-out: ID50 (the source's name)
[7] = system: Mus musculus; test: In vivo antitumor activity was evaluated against L1210 leukemia implanted mice by measuring percent increase in life span after intraperitoneal administration of compound at 1 mg/kg; format: functional; procedure, shortened: as §1
[8] = system: Mus musculus; test: In vivo antitumor activity was evaluated against L1210 leukemia implanted mice by measuring 7-day weight change after intraperitoneal administration of compound at 0.5 mg/kg; format: functional
Procedure, shortened: (§2)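 Groups of five male B6D2F1J mice were inoculated ip with 10^5 L1210 cells on day 0. Starting day 1, drug in sterile water was given ip bid on days 1-4 and 7-10, with a single double-dose injection on days 5 and 6. Percent body-weight change was recorded at day 7, along with survival range, median T/C and ILS.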

[9] = system: Mus musculus; test: In vivo antitumor activity was evaluated against L1210 leukemia implanted mice by measuring T/C median after intraperitoneal administration of compound at 1 mg/kg; T/C median=21/9; format: functional; procedure, shortened: as §1
[10] = system: Mus musculus; test: In vivo antitumor activity was evaluated against L1210 leukemia implanted mice by measuring number of survival days after intraperitoneal administration of compound at 1 mg/kg; at a range of 3-22; format: functional; procedure, shortened: as §1
[11] = system: Mus musculus; test: In vivo antitumor activity was evaluated against L1210 leukemia implanted mice by measuring number of survival days after intraperitoneal administration of compound at 0.75 mg/kg; at a range of 16-21; format: functional; procedure, shortened: as §1
[12] = system: Mus musculus; test: In vivo antitumor activity was evaluated against L1210 leukemia implanted mice by measuring 7-day weight change after intraperitoneal administration of compound at 1 mg/kg; format: functional; procedure, shortened: as §2
[13] = system: Mus musculus; test: In vivo antitumor activity was evaluated against L1210 leukemia implanted mice by measuring 7-day weight change after intraperitoneal administration of compound at 0.75 mg/kg; format: functional; procedure, shortened: as §2
[14] = system: Mus musculus; test: In vivo antitumor activity was evaluated against L1210 leukemia implanted mice by measuring number of survival days after intraperitoneal administration of compound at 0.06 mg/kg at a range of 11-13; format: functional; procedure, shortened: as §1
[15] = system: Mus musculus; test: In vivo antitumor activity was evaluated against L1210 leukemia implanted mice by measuring T/C median after intraperitoneal administration of compound at 0.24 mg/kg; T/C median=19/8; format: functional; procedure, shortened: as §1
[16] = system: Mus musculus; test: In vivo antitumor activity was evaluated against L1210 leukemia implanted mice by measuring percent increase in life span after intraperitoneal administration of compound at 0.24 mg/kg; format: functional; procedure, shortened: as §1
[17] = system: Mus musculus; test: In vivo antitumor activity was evaluated against L1210 leukemia implanted mice by measuring 7-day weight change after intraperitoneal administration of compound at 0.06 mg/kg; format: functional; procedure, shortened: as §2
[18] = system: Mus musculus; test: In vivo antitumor activity was evaluated against L1210 leukemia implanted mice by measuring 7-day weight change after intraperitoneal administration of compound at 0.24 mg/kg; format: functional; procedure, shortened: as §2
[19] = system: Mus musculus; test: In vivo antitumor activity was evaluated against L1210 leukemia implanted mice by measuring number of survival days after intraperitoneal administration of compound at 0.12 mg/kg at a range of 12-15; format: functional
Procedure, shortened: (§3)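 Male B6D2F1J mice, five per group, were inoculated ip with 10^5 L1210 cells on day 0. Treatment began on day 1, given ip in sterile water twice daily on days 1-4 and 7-10, with a single double-dose injection on each of days 5 and 6. Read-outs were percent body weight change over 7 days, survival range in days, treated/control median survival, and percent increase in life span.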

[20] = system: Mus musculus; test: In vivo antitumor activity was evaluated against L1210 leukemia implanted mice by measuring 7-day weight change after intraperitoneal administration of compound at 0.12 mg/kg; format: functional; procedure, shortened: as §3
[21] = system: Mus musculus; test: In vivo antitumor activity was evaluated against L1210 leukemia implanted mice by measuring percent increase in life span after intraperitoneal administration of compound at 0.12 mg/kg; format: functional; procedure, shortened: as §3
[22] = system: Mus musculus; test: In vivo antitumor activity was evaluated against L1210 leukemia implanted mice by measuring number of survival days after intraperitoneal administration of compound at 0.24 mg/kg at a range of 12-20; format: functional; procedure, shortened: as §1
[23] = target: T1, Dihydrofolate reductase (Mus musculus) (UniProt P00375)
T1 sequence (whole entry): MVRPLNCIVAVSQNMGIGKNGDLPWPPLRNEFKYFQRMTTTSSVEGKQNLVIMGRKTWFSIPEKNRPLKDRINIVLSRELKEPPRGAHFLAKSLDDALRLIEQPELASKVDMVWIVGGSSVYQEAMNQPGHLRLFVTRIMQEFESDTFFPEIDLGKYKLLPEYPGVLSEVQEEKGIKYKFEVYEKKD

[24] = system: Mus musculus; test: In vivo antitumor activity was evaluated against L1210 leukemia implanted mice by measuring T/C median after intraperitoneal administration of compound at 0.12 mg/kg; T/C median=14/8; format: functional; procedure, shortened: as §3
[25] = system: Mus musculus; test: In vivo antitumor activity was evaluated against L1210 leukemia implanted mice by measuring percent increase in life span after intraperitoneal administration of compound at 0.06 mg/kg; format: functional; procedure, shortened: as §1
[26] = system: Mus musculus; test: In vivo antitumor activity was evaluated against L1210 leukemia implanted mice by measuring T/C median after intraperitoneal administration of compound at 2 mg/kg; T/C median=19/8; format: functional; procedure, shortened: as §1
[27] = system: Mus musculus; test: In vivo antitumor activity was evaluated against L1210 leukemia implanted mice by measuring T/C median after intraperitoneal administration of compound at 1 mg/kg; T/C median=16/8; format: functional; procedure, shortened: as §1
[28] = system: Mus musculus; test: In vivo antitumor activity was evaluated against L1210 leukemia implanted mice by measuring percent increase in life span after intraperitoneal administration of compound at 2 mg/kg; format: functional; procedure, shortened: as §1
[29] = system: Mus musculus; test: In vivo antitumor activity was evaluated against L1210 leukemia implanted mice by measuring number of survival days after intraperitoneal administration of compound at 1 mg/kg; at a range of 13-17; format: functional; procedure, shortened: as §1
[30] = system: Mus musculus; test: In vivo antitumor activity was evaluated against L1210 leukemia implanted mice by measuring number of survival days after intraperitoneal administration of compound at 2 mg/kg; at a range of 16-20; format: functional; procedure, shortened: as §1
[31] = system: Mus musculus; test: In vivo antitumor activity was evaluated against L1210 leukemia implanted mice by measuring 7-day weight change after intraperitoneal administration of compound at 2 mg/kg; format: functional; procedure, shortened: as §2
[32] = system: Mus musculus; test: In vivo antitumor activity was evaluated against L1210 leukemia implanted mice by measuring T/C median after intraperitoneal administration of compound at 0.5 mg/kg; T/C median=15/8; format: functional; procedure, shortened: as §1
[33] = system: Mus musculus; test: In vivo antitumor activity was evaluated against L1210 leukemia implanted mice by measuring number of survival days after intraperitoneal administration of compound at 0.5 mg/kg; at a range of 13-16; format: functional; procedure, shortened: as §1
[34] = system: Mus musculus; test: In vivo antitumor activity was evaluated against L1210 leukemia implanted mice by measuring number of survival days after intraperitoneal administration of compound at 16 mg/kg; at a range of 11-14; format: functional; procedure, shortened: as §1
[35] = system: Mus musculus; test: In vivo antitumor activity was evaluated against L1210 leukemia implanted mice by measuring number of survival days after intraperitoneal administration of compound at 32 mg/kg; at a range of 12-16; format: functional; procedure, shortened: as §1
[36] = system: Mus musculus; test: In vivo antitumor activity was evaluated against L1210 leukemia implanted mice by measuring percent increase in life span after intraperitoneal administration of compound at 16 mg/kg; format: functional; procedure, shortened: as §1
[37] = system: Mus musculus; test: In vivo antitumor activity was evaluated against L1210 leukemia implanted mice by measuring T/C median after intraperitoneal administration of compound at 16 mg/kg; T/C median=12/9; format: functional; procedure, shortened: as §1
[38] = system: Mus musculus; test: In vivo antitumor activity was evaluated against L1210 leukemia implanted mice by measuring 7-day weight change after intraperitoneal administration of compound at 32 mg/kg; format: functional; procedure, shortened: as §2
[39] = system: Mus musculus; test: In vivo antitumor activity was evaluated against L1210 leukemia implanted mice by measuring percent increase in life span after intraperitoneal administration of compound at 32 mg/kg; format: functional; procedure, shortened: as §1
[40] = system: Mus musculus; test: In vivo antitumor activity was evaluated against L1210 leukemia implanted mice by measuring 7-day weight change after intraperitoneal administration of compound at 16 mg/kg; format: functional; procedure, shortened: as §2
[41] = system: Mus musculus; test: In vivo antitumor activity was evaluated against L1210 leukemia implanted mice by measuring T/C median after intraperitoneal administration of compound at 32 mg/kg; T/C median=13/9; format: functional; procedure, shortened: as §1
[42] = system: Mus musculus; test: In vivo antitumor activity was evaluated against L1210 leukemia implanted mice by measuring T/C median after intraperitoneal administration of compound at 16 mg/kg; 21/9; format: functional; procedure, shortened: as §3
[43] = system: Mus musculus; test: In vivo antitumor activity was evaluated against L1210 leukemia implanted mice by measuring number of survival days after intraperitoneal administration of compound at 16 mg/kg; range 19-21; format: functional; procedure, shortened: as §3
[44] = system: Mus musculus; test: In vivo antitumor activity was evaluated against L1210 leukemia implanted mice by measuring number of survival days after intraperitoneal administration of compound at 32 mg/kg; range 21-24; format: functional; procedure, shortened: as §3
[45] = system: Mus musculus; test: In vivo antitumor activity was evaluated against L1210 leukemia implanted mice by measuring T/C median after intraperitoneal administration of compound at 32 mg/kg; 22/9; format: functional; procedure, shortened: as §3

SMILES: CN(Cc1cnc2nc(N)nc(N)c2n1)c1ccc(C(=O)N[C@@H](CCC(=O)O)C(=O)O)cc1 [METHOTREXATE]
- Activity [1]: 100%
- Survival days [2]: 15
- Activity [3]: 78%
- Survival days [4]: 18
- Survival days [5]: 16
- IC50 [6]: 12 nM
- Activity [7]: 133%
- Weight change [8]: -1%
- Survival days [9]: 21
- Survival days [10]: 3
- Survival days [11]: 16
- Weight change [12]: -8%
- Weight change [13]: -5%

SMILES: Nc1nc(N)c2nc(CNc3ccc(C(=O)N[C@@H](CCC(=O)O)C(=O)O)cc3)cnc2n1 [AMINOPTERIN]
- Survival days [14]: 11
- Survival days [15]: 19
- Activity [16]: 138%
- IC50 [6]: 3.1 nM
- Weight change [17]: 1%
- Weight change [18]: -12%
- Survival days [19]: 12
- Weight change [20]: 3%
- Activity [21]: 75%
- Survival days [22]: 12
- ID50 [23]: 0.04 µM
- Survival days [24]: 14
- Activity [25]: 50%

SMILES: Nc1nc(N)c2nc(CNc3ccc(C(=O)NC(CCS(=O)(=O)O)C(=O)O)cc3)cnc2n1 (centres undefined)
- Survival days [26]: 19
- Activity [3]: 88%
- IC50 [6]: 31 nM
- Activity [7]: 100%
- Survival days [27]: 16
- Weight change [8]: -1%
- Activity [28]: 138%
- Survival days [29]: 13
- Survival days [30]: 16
- Activity [31]: -8%
- Survival days [32]: 15
- ID50 [23]: 0.063 µM
- Activity [12]: -8%
- Survival days [33]: 13

SMILES: CN(Cc1cnc2nc(N)nc(N)c2n1)c1ccc(C(=O)NC(CS(=O)(=O)O)C(=O)O)cc1 (centres undefined)
- Survival days [34]: 11
- IC50 [6]: 340 nM
- Survival days [35]: 12
- Activity [36]: 33%
- Survival days [37]: 12
- Activity [38]: -1%
- Activity [39]: 44%
- ID50 [23]: 0.045 µM
- Weight change [40]: 2%
- Survival days [41]: 13

SMILES: CN(Cc1cnc2nc(N)nc(N)c2n1)c1ccc(C(=O)NC(CCS(=O)(=O)O)C(=O)O)cc1 (centres undefined)
- IC50 [6]: 180 nM
- Activity ([36]; 16 mg/kg): 155% and 144%
- Survival days [42]: 21
- Survival days [43]: 19
- Weight change [38]: -12%
- Survival days [44]: 21
- Survival days [45]: 22
- ID50 [23]: 0.041 µM
- Weight change [40]: -9%
